SUMO1-SIM PPI = alters human SUMO1 binding to SIM partners. P63165. 0.33% of 360,000 active. inhibition, % at 20 µM. AID 602429. SUMO1 binding to a labelled peptide, TR-FRET, 1 h; in the data active means inhibition above about 37%
Target sequence (P63165 whole entry, looked up): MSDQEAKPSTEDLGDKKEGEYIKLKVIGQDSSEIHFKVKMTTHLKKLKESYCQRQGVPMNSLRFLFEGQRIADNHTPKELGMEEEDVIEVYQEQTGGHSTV
DNMT1 block = blocks human DNA methyltransferase DNMT1 | P26358 | DNMT1 molecular beacon, Hinp1I cleavage, fluorescence | inhibition (reported as % activation of signal), % at 10 µM | 0.83% of 360,000 active | AID 588458; in the data active means inhibition above about 50%
STEP block = blocks human striatal-enriched tyrosine phosphatase; P54829; recombinant STEP, OMFP fluorogenic substrate, fluorescence; inhibition, % at 20 µM; 0.25% of 360,000 active; AID 588621;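 active means inhibition at 20 µM, scaled per plate between control wells, above about 37%, limit read from the data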;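 further: 0% = DMSO with enzyme and substrate and 100% = substrate only without enzyme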
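Assay system: isolated STEP enzyme / Timing: 20 min at room temperature, dark / Doses: 20 µM, 1% DMSO / Technique: fluorescence intensity, excitation 480 nm, emission 540 nm / Reagent: fluorogenic phosphatase substrate OMFP at 25 µM final / Measure: percent inhibition scaled to no-enzyme and uninhibited-enzyme controls, plate-pattern corrected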
CFTR F508del cor = CFTR F508del correction in bronchial cells; activity (quench increase), % at 7.58 µM; CFBE cells, YFP halide quenching; stimulated with forskolin plus potentiator P3; % fluorescence drop versus neutral controls; 0.36% of 350,000 active;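 active means mean added fluorescence quench of at least 8% versus neutral control, with both replicates also reaching 8%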;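 further: cells transiently co-express mutant CFTR-F508del with the halide-sensitive YFP; corrector assay measuring rescue of mutant channel to the surface after 24 h compound exposure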
LMPTP block = LMPTP (human) inhibition. P24666. recombinant LMPTP-A, OMFP fluorogenic substrate, fluorescence intensity. inhibition, % at 20 µM. 0.22% of 360,000 active. AID 651560;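 active means compounds that cut the enzyme signal by at least half of the control window in the single-dose screen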;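 further: plate controls were DMSO wells with enzyme plus substrate for no effect and substrate without enzyme for full effect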
Target sequence (P24666 whole entry, looked up): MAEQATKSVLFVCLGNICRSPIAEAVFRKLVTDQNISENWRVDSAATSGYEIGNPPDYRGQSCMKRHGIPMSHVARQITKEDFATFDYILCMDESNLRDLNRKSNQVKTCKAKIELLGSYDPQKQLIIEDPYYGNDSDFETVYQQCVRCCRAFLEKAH
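Assay system: LMPTP-A enzyme. Input: 0.625 nM LMPTP-A final. Probe or stimulus: 400 µM OMFP. Compound dosing: single 20 µM dose. Schedule: 50 min dark incubation at room temperature. Detection: fluorescence intensity of OMFP turnover product. Read-out: percent inhibition versus substrate-only and uninhibited controls. Benchmarks: no-enzyme low control, uninhibited high control.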
Scp1 inh = Scp-1 (human) phosphatase inhibition. Q9GZU7. Recombinant Scp1, phosphopeptide, malachite green phosphate absorbance. inhibition, % at 20 µM. 0.88% of 340,000 active. AID 493091;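 active means inhibition above about 50% at 20 µM, limit read from the data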;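 further: plate controls were DMSO wells with enzyme for no effect and wells lacking enzyme for full effect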
Target sequence (Q9GZU7 76-261 limits assumed): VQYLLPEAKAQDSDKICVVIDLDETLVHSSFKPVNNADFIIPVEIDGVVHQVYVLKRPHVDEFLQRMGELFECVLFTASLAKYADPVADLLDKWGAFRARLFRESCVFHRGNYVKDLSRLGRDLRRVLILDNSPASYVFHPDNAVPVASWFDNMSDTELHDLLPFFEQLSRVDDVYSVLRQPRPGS
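assay system = SCP-1 phosphatase catalytic domain, residues 76-261 | buffer or medium = 50 mM Tris acetate pH 5.5, 0.005% Tween-20, 10 mM MgCl2 | incubation = enzyme reaction 45 min at room temperature, colour 5 min, stabilisation 30 min | signal = Phosphate-binding colour reagent, absorbance read at 630 nm | measure = % inhibition at 20 µM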
Scp-1 conf = confirmation of human Scp-1 phosphatase inhibitors. shares compounds with Scp1 inh. recombinant SCP-1 catalytic domain, phosphate release, malachite green absorbance. inhibition, % at 20 µM. 61% of 2,500 active. AID 540281;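 further: plate controls were DMSO with enzyme for no effect and buffer wells lacking enzyme for full effect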
MG interference = interferes with malachite green readout, flagging false Scp-1 hits | apparent inhibition (interference), % at 20 µM | shares compounds with Scp1 inh | 2,500 tested, under 10 active | Colorimetric interference counterscreen, malachite green absorbance 630 nm;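 further: compounds added after enzyme reaction finished so only phosphate colour detection is probed; plate controls were DMSO wells with completed Scp-1 reaction for no effect and substrate wells lacking enzyme for full effect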
Scp1 DSF = validation of human Scp-1 inhibitors by thermal shift binding; thermal shift relative to vanadate control, % at 40 µM; shares compounds with Scp1 inh; Recombinant SCP1, Sypro Orange thermal shift Tm; 25% of 1,500 active;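 active means substances whose mean melting-temperature shift, as a percentage of the reference inhibitor's shift, reaches about 5.3%, limit read from the data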;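 further: 0% = Tm of DMSO wells and 100% = Tm with sodium orthovanadate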
Numbers without * were called inactive; / = no result given. Only some compounds are listed: those with a hit (about 1.6% of all), similar ones and a draw of the others.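 How the source made its calls, unless noted: active means inhibition of at least 30% at 20 µM; inactive means the rest.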

SMILES	SUMO1-SIM PPI	DNMT1 block	STEP block	CFTR F508del cor	LMPTP block	Scp1 inh	Scp-1 conf	MG interference	others
CCCn1cnc2c(=O)oc3ccccc3c21	-1	-2	-3	/	-1	-5	/	/
C=CCc1cc(/C=C/c2nc(O)c([N+](=O)[O-])c(=O)[nH]2)cc(OC)c1O	15	31	3	-1	-5	64*	59*	-12	Scp1 DSF=11*
CCCNC(=O)Nc1ccc2c(c1)OC[C@@H](C)N(CCC(F)(F)F)C[C@H](C)[C@H](OC)CN(C)C2=O	/	/	/	-1	/	/	/	/
O=C1c2cccc3c([N+](=O)[O-])ccc(c23)C(=O)N1c1ccccn1	-21	32	-2	/	0	0	/	/
NS(=O)(=O)c1ccc(N/N=C/c2ccccc2C(=O)O)c([N+](=O)[O-])c1	-29	2	-2	7	2	-2	/	/
COc1ccc(NC(=O)c2cc(-c3ccco3)on2)c(OC)c1	7	-11	-3	2	1	-8	/	/
CCCc1cc(=O)oc2cc(OCC(=O)Nc3ccccn3)ccc12	19	1	0	4	-1	35	/	/
N/C(=N\OC(=O)CCCc1ccccc1)c1ccccc1	7	3	-2	-1	2	-6	/	/
Cc1sc(NC(=O)Cn2nc(C(F)(F)F)cc2C)c(C(=O)OC(C)C)c1C	-2	-1	1	/	3	63*	-18	-17
CCOC(=O)C1=C(O)/C(=C\c2cccs2)N=C1C	-12	13	4	/	0	-14	/	/
O=C(CSc1ccc2nnc(-c3ccccc3)n2n1)NCc1ccco1	3	2	11	/	0	55*	17	-24
C#Cc1ccc([C@@H]2C=C(C(=O)O)O[C@H](OCc3ccc(CO)cc3)C2)cc1	-1	45	2	-1	0	57*	68*	0	Scp1 DSF=2
COc1ccc2cc(C(=O)Nc3ccc(S(N)(=O)=O)cc3)sc(=O)c2c1OC	-29	1	10	3	6	73*	38*	-22	Scp1 DSF=-4
O=C(CSc1n[nH]c(-c2ccncc2)n1)Nc1ccc(Cl)c(Cl)c1	11	-2	-6	2	-2	52*	-15	-14
C[C@@H]1CN([C@@H](C)CO)C(=O)Cc2cc(NC(=O)Nc3ccc(C(F)(F)F)cc3)ccc2O[C@H]1CN(C)S(=O)(=O)c1ccc(F)cc1	/	/	/	7	/	/	/	/
O=C(c1ccncc1)N1CC[C@@H]2[C@@H](CO)Nc3ccc(C4=CCCCC4)cc3[C@@H]21	/	/	/	3	/	/	/	/
COc1ccc(N2CCN(C(=O)CN(C)S(=O)(=O)c3cnc[nH]3)CC2)cc1	-5	2	-1	/	1	54*	-18	-16
O=C(C[C@@H]1CC[C@@H](NC(=O)c2ccccc2)[C@@H](CO)O1)NCc1ccc(Oc2ccccc2)cc1	/	/	/	2	/	/	/	/
CN(C)C(=O)c1cccc(-c2ccccc2[C@@H]2[C@@H](C#N)N(C(=O)C3CCCC3)[C@H]2CO)c1	/	/	/	0	/	/	/	/
C[C@@H]1CCCCO[C@@H](CN(C)C(=O)Nc2ccc3c(c2)OCO3)[C@@H](C)CN([C@@H](C)CO)C(=O)c2cc(N(C)C)ccc2O1	/	/	/	1	/	/	/	/
COc1ccc2c3c(n(C)c2c1)[C@H](CO)N(Cc1cccc(F)c1)CC31CN(C(=O)Cc2ccccc2)C1	/	/	/	-5	/	/	/	/
Cc1cc(SCC(=O)NC(=O)NCc2ccco2)nc2ccccc12	4	-1	2	/	2	0	/	/

Assay outcomes (PubChem BioAssay)
